Results reported in ChEMBL document CHEMBL3272198, “Preparation and in vitro antifungal activities of some quinolizidine derived hemiaminals and beta-tert-amino sulfides” (1976).

Experiments:
Assay type in all cases: functional
[1] = system: Blastomyces dermatitidis; experiment: Antifungal activity against Blastomyces dermatitidis Gilchrist & Stokes isolate 1107 at 10 ug/ml after 3 weeks (reference value: 40 mm); settings: Gilchrist & Stokes isolate 1107, 504 h, read-out: DIZ
Procedure, shortened: (§1)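 Mycelial phase grown on Sabouraud dextrose agar at 25°C. Agar pH was set to 6 before the test solution was added and was 5.0-5.5 after. Test solutions contained HOAc and Me2SO, and solvent and blank controls were included. Each quadrant was center-inoculated with a 2 × 2 mm piece of a 2-week-old mycelial culture. Colony diameter was measured weekly for 3 weeks and reported as total increments (mm). Duplicates were run.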

[2] = system: Blastomyces dermatitidis; experiment: Antifungal activity against Blastomyces dermatitidis Gilchrist & Stokes isolate 1107 at 20 ug/ml after 3 weeks (reference value: 40 mm); settings: Gilchrist & Stokes isolate 1107, 504 h, read-out: DIZ
[3] = system: Histoplasma capsulatum; experiment: Antifungal activity against Histoplasma capsulatum Darling isolate 1098 at 20 ug/ml after 1 week (reference value: 12 mm); settings: Darling isolate 1098, 168 h, read-out: DIZ
[4] = system: Histoplasma capsulatum; experiment: Antifungal activity against Histoplasma capsulatum Darling isolate 1098 at 60 ug/ml after 2 weeks (reference value: 21 mm); settings: Darling isolate 1098, 336 h, read-out: DIZ
[5] = system: Histoplasma capsulatum; experiment: Antifungal activity against Histoplasma capsulatum Darling isolate 1098 at 40 ug/ml after 2 weeks (reference value: 21 mm); settings: Darling isolate 1098, 336 h, read-out: DIZ
[6] = system: Blastomyces dermatitidis; experiment: Antifungal activity against Blastomyces dermatitidis Gilchrist & Stokes isolate 1107 at 40 ug/ml after 3 weeks (reference value: 40 mm); settings: Gilchrist & Stokes isolate 1107, 504 h, read-out: DIZ; procedure, shortened: as §1
[7] = system: Histoplasma capsulatum; experiment: Antifungal activity against Histoplasma capsulatum Darling isolate 1098 at 10 ug/ml after 3 weeks (reference value: 28 mm); settings: Darling isolate 1098, 504 h, read-out: DIZ
[8] = system: Histoplasma capsulatum; experiment: Antifungal activity against Histoplasma capsulatum Darling isolate 1106 at 100 ug/ml after 3 weeks (reference value: 31 mm); settings: Darling isolate 1106, 504 h, read-out: DIZ
[9] = system: Histoplasma capsulatum; experiment: Antifungal activity against Histoplasma capsulatum Darling isolate 1098 at 100 ug/ml after 1 week (reference value: 12 mm); settings: Darling isolate 1098, 168 h, read-out: DIZ
[10] = system: Blastomyces dermatitidis; experiment: Antifungal activity against Blastomyces dermatitidis Gilchrist & Stokes isolate 1099 at 20 ug/ml after 2 weeks (reference value: 27 mm); settings: Gilchrist & Stokes isolate 1099, 336 h, read-out: DIZ
[11] = system: Histoplasma capsulatum; experiment: Antifungal activity against Histoplasma capsulatum Darling isolate 1106 at 20 ug/ml after 3 weeks (reference value: 31 mm); settings: Darling isolate 1106, 504 h, read-out: DIZ
[12] = system: Histoplasma capsulatum; experiment: Antifungal activity against Histoplasma capsulatum Darling isolate 1098 at 80 ug/ml after 2 weeks (reference value: 21 mm); settings: Darling isolate 1098, 336 h, read-out: DIZ
[13] = system: Blastomyces dermatitidis; experiment: Antifungal activity against Blastomyces dermatitidis Gilchrist & Stokes isolate 1099 at 80 ug/ml after 2 weeks (reference value: 27 mm); settings: Gilchrist & Stokes isolate 1099, 336 h, read-out: DIZ
[14] = system: Blastomyces dermatitidis; experiment: Antifungal activity against Blastomyces dermatitidis Gilchrist & Stokes isolate 1099 at 100 ug/ml after 3 weeks (reference value: 34 mm); settings: Gilchrist & Stokes isolate 1099, 504 h, read-out: DIZ; procedure, shortened: as §1
[15] = system: Blastomyces dermatitidis; experiment: Antifungal activity against Blastomyces dermatitidis Gilchrist & Stokes isolate 1099 at 20 ug/ml after 1 week (reference value: 14 mm); settings: Gilchrist & Stokes isolate 1099, 168 h, read-out: DIZ; procedure, shortened: as §1
[16] = system: Histoplasma capsulatum; experiment: Antifungal activity against Histoplasma capsulatum Darling isolate 1106 at 80 ug/ml after 3 weeks (reference value: 31 mm); settings: Darling isolate 1106, 504 h, read-out: DIZ
[17] = system: Histoplasma capsulatum; experiment: Antifungal activity against Histoplasma capsulatum Darling isolate 1098 at 10 ug/ml after 2 weeks (reference value: 21 mm); settings: Darling isolate 1098, 336 h, read-out: DIZ
[18] = system: Blastomyces dermatitidis; experiment: Antifungal activity against Blastomyces dermatitidis Gilchrist & Stokes isolate 1099 at 40 ug/ml after 1 week (reference value: 14 mm); settings: Gilchrist & Stokes isolate 1099, 168 h, read-out: DIZ
[19] = system: Histoplasma capsulatum; experiment: Antifungal activity against Histoplasma capsulatum Darling isolate 1106 at 60 ug/ml after 2 weeks (reference value: 25 mm); settings: Darling isolate 1106, 336 h, read-out: DIZ
[20] = system: Blastomyces dermatitidis; experiment: Antifungal activity against Blastomyces dermatitidis Gilchrist & Stokes isolate 1099 at 100 ug/ml after 2 weeks (reference value: 27 mm); settings: Gilchrist & Stokes isolate 1099, 336 h, read-out: DIZ
[21] = system: Histoplasma capsulatum; experiment: Antifungal activity against Histoplasma capsulatum Darling isolate 1106 at 40 ug/ml after 1 week (reference value: 14 mm); settings: Darling isolate 1106, 168 h, read-out: DIZ
[22] = system: Histoplasma capsulatum; experiment: Antifungal activity against Histoplasma capsulatum Darling isolate 1106 at 60 ug/ml after 1 week (reference value: 14 mm); settings: Darling isolate 1106, 168 h, read-out: DIZ
[23] = system: Blastomyces dermatitidis; experiment: Antifungal activity against Blastomyces dermatitidis Gilchrist & Stokes isolate 1107 at 60 ug/ml after 2 weeks (reference value: 35 mm); settings: Gilchrist & Stokes isolate 1107, 336 h, read-out: DIZ; procedure, shortened: as §1
[24] = system: Histoplasma capsulatum; experiment: Antifungal activity against Histoplasma capsulatum Darling isolate 1106 at 60 ug/ml after 3 weeks (reference value: 31 mm); settings: Darling isolate 1106, 504 h, read-out: DIZ
[25] = system: Blastomyces dermatitidis; experiment: Antifungal activity against Blastomyces dermatitidis Gilchrist & Stokes isolate 1107 at 10 ug/ml after 1 week (reference value: 20 mm); settings: Gilchrist & Stokes isolate 1107, 168 h, read-out: DIZ; procedure, shortened: as §1
[26] = system: Blastomyces dermatitidis; experiment: Antifungal activity against Blastomyces dermatitidis Gilchrist & Stokes isolate 1107 at 20 ug/ml after 2 weeks (reference value: 35 mm); settings: Gilchrist & Stokes isolate 1107, 336 h, read-out: DIZ
[27] = system: Histoplasma capsulatum; experiment: Antifungal activity against Histoplasma capsulatum Darling isolate 1098 at 20 ug/ml after 3 weeks (reference value: 28 mm); settings: Darling isolate 1098, 504 h, read-out: DIZ
[28] = system: Blastomyces dermatitidis; experiment: Antifungal activity against Blastomyces dermatitidis Gilchrist & Stokes isolate 1107 at 100 ug/ml after 2 weeks (reference value: 35 mm); settings: Gilchrist & Stokes isolate 1107, 336 h, read-out: DIZ; procedure, shortened: as §1
[29] = system: Histoplasma capsulatum; experiment: Antifungal activity against Histoplasma capsulatum Darling isolate 1106 at 100 ug/ml after 2 weeks (reference value: 25 mm); settings: Darling isolate 1106, 336 h, read-out: DIZ
[30] = system: Blastomyces dermatitidis; experiment: Antifungal activity against Blastomyces dermatitidis Gilchrist & Stokes isolate 1107 at 80 ug/ml after 2 weeks (reference value: 35 mm); settings: Gilchrist & Stokes isolate 1107, 336 h, read-out: DIZ; procedure, shortened: as §1
[31] = system: Histoplasma capsulatum; experiment: Antifungal activity against Histoplasma capsulatum Darling isolate 1106 at 20 ug/ml after 1 week (reference value: 14 mm); settings: Darling isolate 1106, 168 h, read-out: DIZ
[32] = system: Blastomyces dermatitidis; experiment: Antifungal activity against Blastomyces dermatitidis Gilchrist & Stokes isolate 1099 at 20 ug/ml after 3 weeks (reference value: 34 mm); settings: Gilchrist & Stokes isolate 1099, 504 h, read-out: DIZ
[33] = system: Histoplasma capsulatum; experiment: Antifungal activity against Histoplasma capsulatum Darling isolate 1098 at 60 ug/ml after 3 weeks (reference value: 28 mm); settings: Darling isolate 1098, 504 h, read-out: DIZ

CS[C@@]1(C)CC[C@@H]2CCCCN2C1O (stereo partly drawn)
zone of inhibition at 10 µg/mL [1]: 40 mm | zone of inhibition at 20 µg/mL [2]: 40 mm | zone of inhibition at 20 µg/mL [3]: 10 mm | zone of inhibition at 60 µg/mL [4]: 18 mm | zone of inhibition at 40 µg/mL [5]: 19 mm | zone of inhibition at 40 µg/mL [6]: 40 mm | zone of inhibition at 10 µg/mL [7]: 31 mm | zone of inhibition at 100 µg/mL [8]: 26 mm | zone of inhibition at 100 µg/mL [9]: 8 mm | zone of inhibition at 20 µg/mL [10]: 26 mm | zone of inhibition at 20 µg/mL [11]: 26 mm | zone of inhibition at 80 µg/mL [12]: 18 mm | zone of inhibition at 80 µg/mL [13]: 25 mm | zone of inhibition at 100 µg/mL [14]: 33 mm | zone of inhibition at 20 µg/mL [15]: 15 mm | zone of inhibition at 80 µg/mL [16]: 26 mm | zone of inhibition at 10 µg/mL [17]: 20 mm | zone of inhibition at 40 µg/mL [18]: 13 mm | zone of inhibition at 60 µg/mL [19]: 19 mm | zone of inhibition at 100 µg/mL [20]: 25 mm | zone of inhibition at 40 µg/mL [21]: 10 mm | zone of inhibition at 60 µg/mL [22]: 10 mm | zone of inhibition at 60 µg/mL [23]: 31 mm | zone of inhibition at 60 µg/mL [24]: 27 mm | zone of inhibition at 10 µg/mL [25]: 20 mm | zone of inhibition at 20 µg/mL [26]: 34 mm | zone of inhibition at 20 µg/mL [27]: 31 mm | zone of inhibition at 100 µg/mL [28]: 31 mm | zone of inhibition at 100 µg/mL [29]: 17 mm | zone of inhibition at 80 µg/mL [30]: 29 mm | zone of inhibition at 20 µg/mL [31]: 11 mm | zone of inhibition at 20 µg/mL [32]: 35 mm | zone of inhibition at 60 µg/mL [33]: 30 mm
